From ChEMBL document CHEMBL1914440, “Discovery of potent, selective, and orally bioavailable alkynylphenoxyacetic acid CRTH2 (DP2) receptor antagonists for the treatment of allergic inflammatory diseases” (J Med Chem, 2011)

Assays:
[1] = Percentage unbound in human plasma; format: ADME, cell-free
[2] = molecular target: T1, Prostaglandin D2 receptor 2 (Homo sapiens, UniProt Q9Y5Y4); test: Displacement of [3H]PGD2 from human CRTH2 expressed in chinese hamster CHO cells by liquid scintillation counting; format: cell-based
T1 sequence (Q9Y5Y4 whole entry): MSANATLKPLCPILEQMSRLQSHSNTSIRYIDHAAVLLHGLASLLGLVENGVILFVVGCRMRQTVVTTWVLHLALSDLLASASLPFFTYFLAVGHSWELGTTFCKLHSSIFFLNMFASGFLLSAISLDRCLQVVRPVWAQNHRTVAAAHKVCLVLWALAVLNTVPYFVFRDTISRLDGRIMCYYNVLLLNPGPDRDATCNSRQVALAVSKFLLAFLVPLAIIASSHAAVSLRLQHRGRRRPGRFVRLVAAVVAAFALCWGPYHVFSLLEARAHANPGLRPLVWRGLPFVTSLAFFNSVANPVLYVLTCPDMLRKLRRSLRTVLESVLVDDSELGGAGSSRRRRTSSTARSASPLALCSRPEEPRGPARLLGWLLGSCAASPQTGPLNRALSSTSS
In short: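 Scintillation proximity competition assay: 2–5 μg human CRTH2 cell membranes, 1.5 nM [3H]PGD2, WGA-SPA beads, 10 mM HEPES/KOH pH 7.4, 10 mM MnCl2, protease inhibitors, 1% DMSO; 90 min, room temperature, shaking. Nonspecific binding defined with 1 μM PGD2. Ki by Cheng–Prusoff, mean of ≥3 independent dose–response experiments.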

[3] = Oral bioavailability in BALB/c mouse at 5 mg/kg by LC/MS/MS analysis; format: ADME, organism-based; settings: in vivo
In short: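 Mouse PK after a 5 mg/kg oral dose.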

[4] = Clearance in BALB/c mouse at 5 mg/kg, po by LC/MS/MS analysis; format: ADME, organism-based; design: dose 5 mg/kg, route oral; settings: in vivo
[5] = Intrinsic clearance in rat liver microsomes assessed per mg of protein at 1 uM by LC/MS/MS analysis; format: ADME, Microsome
[6] = Intrinsic clearance in human liver microsomes assessed per mg of protein at 1 uM by LC/MS/MS analysis; format: ADME, Microsome
[7] = Percentage unbound in mouse plasma; format: ADME, cell-free
[8] = Percentage unbound in rat plasma; format: ADME, cell-free

| fraction unbound [1] | Ki [2] | bioavailability [3] | CL/F [4] | microsomal CLint at 1 µM [5] | microsomal CLint at 1 µM [6] | fraction unbound [7] | fraction unbound [8] | SMILES |
| --- | --- | --- | --- | --- | --- | --- | --- | --- |
| 0.029 | 117 nM |  |  |  |  |  |  | O=C(O)COc1ccc(Cl)cc1C#Cc1cccnc1 |
|  | 4 nM | 130% | 5.83 mL/min/kg |  |  |  |  | CC(C)S(=O)(=O)c1ccc(F)c(C#Cc2cc(Cl)ccc2OCC(=O)O)c1 |
|  | 1.9 nM |  |  | 418 µL/min/mg | 89 µL/min/mg |  |  | Cc1ccc(S(=O)(=O)N2CCCCC2C)cc1C#Cc1cc(Cl)ccc1OCC(=O)O (configuration not stated) |
| 0.004 | 3.4 nM |  |  | 12 µL/min/mg | < 10 µL/min/mg | 0.01 | 0.004 | Cc1ccc(S(=O)(=O)NC(C)C)cc1C#Cc1cc(Cl)ccc1OCC(=O)O |
|  | 4.2 nM |  |  | 119 µL/min/mg | 79 µL/min/mg |  |  | Cc1ccc(S(=O)(=O)N(C)CC(C)C)cc1C#Cc1cc(Cl)ccc1OCC(=O)O |
|  | 2.9 nM |  | 11.7 mL/min/kg |  |  |  |  | CC(C)S(=O)(=O)c1ccc(Cl)c(C#Cc2cc(Cl)ccc2OCC(=O)O)c1 |
|  | 28 nM | 3% | 35 mL/min/kg | < 10 µL/min/mg | < 10 µL/min/mg |  |  | O=C(O)COc1ccc(Cl)cc1C#Cc1ccc(CO)cc1F |
| 0.047 | 10 nM |  |  |  |  | 0.3 | 0.081 | O=C(O)COc1ccc(Cl)cc1C#Cc1cccc(S(=O)(=O)CCO)c1 |
| 0.005 | 4.4 nM |  |  | 24 µL/min/mg | < 10 µL/min/mg | 0.008 | 0.008 | CCNS(=O)(=O)c1ccc(C)c(C#Cc2cc(Cl)ccc2OCC(=O)O)c1 |
| 0.002 | 8.6 nM |  |  |  |  | 0.006 | 0.002 | CCCc1ccc(S(C)(=O)=O)cc1C#Cc1cc(Cl)ccc1OCC(=O)O |
| 0.002 | 3.8 nM |  |  | 64 µL/min/mg | < 10 µL/min/mg | 0.005 |  | Cc1ccc(S(=O)(=O)N(C)C(C)C)cc1C#Cc1cc(Cl)ccc1OCC(=O)O |
| 0.004 | 5 nM |  |  | 22 µL/min/mg | < 10 µL/min/mg | 0.01 | 0.004 | Cc1ccc(S(=O)(=O)N(C)C)cc1C#Cc1cc(Cl)ccc1OCC(=O)O |
| < 0.001 | 12 nM |  | 1.67 mL/min/kg |  |  |  |  | O=C(O)COc1ccc(Cl)cc1C#Cc1ccc2c(c1)S(=O)(=O)c1ccccc1-2 |
| 0.015 | 8 nM |  |  |  |  | 0.048 | 0.018 | Cc1ccc(S(=O)(=O)CCCO)cc1C#Cc1cc(Cl)ccc1OCC(=O)O |
|  | 5 nM |  |  |  |  |  |  | Cc1ccc(S(=O)(=O)N2CCCCC2)cc1C#Cc1cc(Cl)ccc1OCC(=O)O |
| 0.006 | 4.1 nM |  |  | 49 µL/min/mg | 32 µL/min/mg | 0.007 | 0.007 | COCCN(C)S(=O)(=O)c1ccc(C)c(C#Cc2cc(Cl)ccc2OCC(=O)O)c1 |
|  | 6 nM |  |  |  |  |  |  | Cc1ccc(S(=O)(=O)c2ccccc2)cc1C#Cc1cc(Cl)ccc1OCC(=O)O |
|  | 28 nM |  |  |  |  |  |  | O=C(O)COc1ccc(Cl)cc1C#Cc1cccc(S(=O)(=O)CCCO)c1 |
|  | 3.2 nM |  |  |  |  |  |  | C[S+]([O-])c1cccc(C#Cc2cc(Cl)ccc2OCC(=O)O)c1 (configuration not stated) |
| 0.009 | 3.1 nM |  | 10 mL/min/kg | < 10 µL/min/mg | < 10 µL/min/mg | 0.029 | 0.007 | CN(C)S(=O)(=O)c1ccc(F)c(C#Cc2cc(Cl)ccc2OCC(=O)O)c1 |
|  | 515 nM |  |  |  |  |  |  | CCCS(=O)(=O)c1ccc(C)c(C#Cc2cc(Cl)ccc2OC(CC(C)C)C(=O)O)c1 (configuration not stated) |
|  | 10 nM |  |  |  |  |  |  | CNS(=O)(=O)c1ccc(C)c(C#Cc2cc(Cl)ccc2OCC(=O)O)c1 |
|  | 3 nM |  |  |  |  |  |  | Cc1ccc(S(=O)(=O)CC(C)C)cc1C#Cc1cc(Cl)ccc1OCC(=O)O |
|  | 43 nM |  |  |  |  |  |  | CCCCCCc1ccncc1C#Cc1cc(Cl)ccc1OCC(=O)O |
